MPTP inh = inhibitors of mitochondrial permeability transition pore; isolated mouse mitochondria, Ca2+ swelling absorbance, 30 min; inhibition, % at 10 µM; 360,000 compounds, 1.4% hits;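 active means inhibition of 50% or more, scaled per plate between neutral and stimulator controls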;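 further: 0% = DMSO wells given calcium and 100% = 1 mM EGTA wells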
UBC13 inh = blocks human UBC13 polyubiquitin chain formation. TR-FRET. inhibition, % at 20 µM. 330,000 compounds, 0.47% hits. P61088. AID 485273; in the data active means inhibition above about 45%, passing the limit was not always enough
iPSC survival up = enhancers of human iPSC single-cell survival | hiPSC single-cell survival, ATPlite luminescence; 100% = ROCK inhibitor wells, 0% = DMSO | survival enhancement, % at 20 µM | 360,000 compounds, 0.044% hits | AID 602274; in the data active means survival enhancement above about 18%;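 further: cells exposed to compounds for 16 hours before the ATP read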
Granule exo inh = blocks lytic granule exocytosis; TALL-104 LAMP-1 surface exposure, flow cytometry; cells stimulated with thapsigargin and PMA; AID 651702; inhibition, % at 10 µM; 360,000 compounds, 0.66% hits;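 active means inhibition above about 55%, limit read from the data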
Apaf-1 inh = inhibitors of human Apaf-1 apoptosome. inhibition, % at 20 µM. AID 489030. O14727. reconstituted apoptosome caspase-3 activity, DEVD-Rh110 fluorescence. 330,000 compounds, 0.71% hits; active means inhibition of at least 40% at 20 µM;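 further: plate controls were DMSO wells for no effect and DEVD-CHO caspase inhibitor wells for full effect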
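detection = Rh110 fluorescence intensity | test system = biochemical Apaf-1 apoptosome reconstitution | also added = cytochrome c and DEVD-Rh110 substrate | schedule = 30 min plus 50 min, RT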
beta cell repl = MIN6 beta-cell proliferation induction. MIN6 cells proliferation, ATPlite luminescence, 48 h; cells starved in 0.2% serum; 100% = growth in 10% serum. proliferation, % at 10 µM. 330,000 compounds, 0.29% hits;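 active means compounds whose signal lies at least 3.5 SD above the mean of all wells on their plate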;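 further: 0% = DMSO-treated cells in low-serum medium and 100% = 10% serum control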
Exocytosis CP01 = blocks lytic granule exocytosis. shares compounds with Granule exo inh. TALL-104 cells, LAMP-1 externalization, flow cytometry; stimulated with PMA plus thapsigargin. inhibition, % at 10 µM. 1,500 compounds, 11% hits. AID 651954; in the data active means inhibition above about 60%;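 further: 0% = stimulated vehicle wells and 100% = unstimulated wells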
* marks the source's active call; other numbers are inactive results; . = no result given. This is a sample that favours compounds with a hit; in the whole collection about 3% have one here.

SMILES	MPTP inh	UBC13 inh	iPSC survival up	Granule exo inh	Apaf-1 inh	beta cell repl	Exocytosis CP01
CC(C)(C)c1cc(CP(=O)(c2ccccc2)c2ccccc2)cc(C(C)(C)C)c1O	-1	-18	1	57*	28	-5	-12
COc1cc(OC)c(NS(=O)(=O)c2c(C(=O)N3CCCCC3)c(C)n(C)c2C)cc1Cl	0	-4	0	1	-5	-3	.
CCOC(=O)C1(CCOc2ccccc2)CCN(Cc2cc(OC)ccc2OC)CC1	11	13	-1	84*	-2	-3	-7
Cc1ccc(NS(=O)(=O)c2cc(C(=O)NCc3cccnc3)ccc2C)cc1	-1	2	1	63*	-12	-2	-14
O=C(NC1CCOc2ccccc21)C1CCCC1 (stereo not drawn)	-2	2	-1	-10	-4	0	.
O=C(c1ccc(Br)cc1)N1CCN(c2ccccn2)CC1	0	.	-2	-8	.	.	.
COC(=O)c1ccc(N2CC3CNC(=O)C2(C(=O)OC)N3C)cc1 (stereo not drawn)	-2	10	0	-1	-7	4	.
CCN(CC)CCNc1nc(-c2ccc(OC)cc2)c(-c2ccc(OC)cc2)s1	2	22	0	66*	25	-6	-2
CC(=O)Oc1[nH]c(=O)c2cccc3c2c1CCC3	1	.	7	0	.	.	.
CCOC(=O)C1=CCN(S(=O)(=O)c2ccc(C)cc2)C1c1ccccc1 (stereo not drawn)	-2	.	0	-1	.	.	.
COc1ccc(C(=O)CSc2cc(C)nc(SCC(=O)c3ccc(C)cc3)n2)cc1	2	0	1	56*	14	0	-12
CC1=C(C(=O)N2CCCCCC2)CC(CC(=O)NCCCCc2ccccc2)C(=O)N1CCC1=CCCCC1 (stereo not drawn)	-2	.	-3	86*	.	.	0
CC(C)(C)c1ccc(NC(=O)C2=CN3CCS(=O)(=O)N=C3C=C2)cc1	1	4	0	-7	-2	2	.
